Mcl1 Noxa PPI: disrupts binding of human Mcl-1 to Noxa peptide. Q07820. TR-FRET Mcl-1/Noxa peptide binding, 2 h. inhibition, % at 21.7 µM. 220,000 tested, 1.5% active. AID 1022;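 active means compounds that cut the protein-peptide binding signal by more than 50% relative to plate controls in a single-dose test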;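 further: His-tagged Mcl-1 with rhodamine Noxa BH3 peptide and terbium anti-His antibody; 0% = Mcl-1 plus Noxa peptide wells and 100% = peptide-only wells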
Target sequence (Q07820 whole entry, looked up): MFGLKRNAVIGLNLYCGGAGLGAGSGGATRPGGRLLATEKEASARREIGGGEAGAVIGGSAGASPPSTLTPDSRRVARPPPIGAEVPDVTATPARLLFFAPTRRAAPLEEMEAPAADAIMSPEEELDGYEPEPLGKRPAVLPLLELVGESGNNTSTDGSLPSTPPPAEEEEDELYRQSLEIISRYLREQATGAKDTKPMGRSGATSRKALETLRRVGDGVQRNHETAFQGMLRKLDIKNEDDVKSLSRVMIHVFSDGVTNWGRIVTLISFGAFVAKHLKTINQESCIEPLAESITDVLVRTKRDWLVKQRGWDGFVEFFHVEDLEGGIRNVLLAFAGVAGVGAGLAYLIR
RBBP9 inhibitor: blocks human serine hydrolase RBBP9; O75884; recombinant RBBP9, FP-Rh probe fluorescence polarization; inhibition, % at 7.94 µM; 220,000 tested, 0.2% active;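 active means inhibition above the campaign mean of all tested compounds plus 3 SD, cut at about 14% in these data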;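 further: plate controls were DMSO wells with RBBP9 for no effect and wells lacking RBBP9 protein for full effect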
Target sequence (O75884 whole entry, looked up): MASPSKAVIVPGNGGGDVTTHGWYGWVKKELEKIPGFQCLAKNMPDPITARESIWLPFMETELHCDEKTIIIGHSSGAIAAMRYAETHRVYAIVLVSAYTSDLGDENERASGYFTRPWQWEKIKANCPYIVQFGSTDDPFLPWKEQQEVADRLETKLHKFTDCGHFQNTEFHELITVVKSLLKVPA
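Controls: DMSO-treated enzyme wells and wells lacking RBBP9 | Material: RBBP9 protein | Technique: Fluorescence polarization | Replication: Single well per compound, no replicates | Buffer or medium: Tris-NaCl-Pluronic buffer, pH 8.0 | Timing: 30 min compound preincubation, 45 min probe labeling, 25 °C | Read-out basis: Percent inhibition from mP, scaled between DMSO and no-protein wells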
EBV gp42 block: EBV gp42 inhibition. Q1HVG2. Fluorescence polarization binding assay, mP read-out. inhibition, % (tested at 21.74 µM). 220,000 tested, 0.42% active. AID 1085; in the data active means inhibition above about 50%
MCL1 BIM primary: inhibitors of human MCL1 binding to BIM-BH3 peptide; inhibition, % at 10.9 µM; GST-MCL1 / FITC-Bim-BH3 fluorescence polarization; 320,000 tested, 0.68% active; AID 2057; Q07820;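 active means inhibition above the mean inhibition of all tested compounds plus 3 SD, set per campaign, cut at about 40% in these data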;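 further: 0% = DMSO wells and 100% = unlabeled Bim-BH3 peptide control; higher means more loss of mP so more displacement of Bim peptide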
Bim-Mcl-1: inhibitors of Bim-Mcl-1 interaction, human; AID 1009; inhibition, % at 10 µM; Bead-based flow cytometry, Bim peptide-Mcl-1 binding; 190,000 tested, 0.1% active; in the data active means inhibition above about 40%;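 further: 0% = no compound tracer wells and 100% = peptide blocker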
Mcl1 Bid PPI: Mcl-1/Bid interaction inhibition; TR-FRET Mcl-1/Bid-Dy647 peptide binding, 1536-well; inhibition, % at 21.7 µM; 220,000 tested, 0.97% active;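 active means compounds that cut the binding signal by more than half at the single screening dose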;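 further: His-tagged Mcl-1 with europium anti-His antibody binding Bid BH3 peptide; 0% = Mcl-1 plus peptide wells and 100% = peptide-only wells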
Starred values were filed as active, the others as inactive. A selection: hits, their analogues and other compounds. The true share with any hit is near 2.2%.

How did CC(C)c1nc2sc3c(=O)[nH]c(=S)[nH]c3c2c2c1CCCC2 do in these assays?
Mcl1 Noxa PPI: 57*; RBBP9 inhibitor: -6; EBV gp42 block: -20; MCL1 BIM primary: 7; Mcl1 Bid PPI: -172

How did O=C(COC(=O)CCS(=O)(=O)c1ccc(Cl)cc1)Nc1ncc(Cl)cc1Cl do in these assays?
Mcl1 Noxa PPI: 12; RBBP9 inhibitor: -5; EBV gp42 block: -11; MCL1 BIM primary: -3; Bim-Mcl-1: 1; Mcl1 Bid PPI: 93*

How did O=C(NCc1cccnc1)NC(=O)c1ccc(Cl)cc1 do in these assays?
MCL1 BIM primary: 0

Results for CSc1nc2ccc3nc(NC(=O)c4cccs4)sc3c2s1 ?
Mcl1 Noxa PPI: 30; RBBP9 inhibitor: -6; EBV gp42 block: -36; MCL1 BIM primary: 8; Bim-Mcl-1: -15; Mcl1 Bid PPI: 66*

How did COc1cc(/C=N/NC(=O)C2COc3ccccc3O2)ccc1O (configuration not stated) do in these assays?
Mcl1 Noxa PPI: 4; RBBP9 inhibitor: -3; EBV gp42 block: 0; MCL1 BIM primary: -4; Mcl1 Bid PPI: -36

Results for COc1cc(/C=C2\SC(=S)N(C(C(=O)O)c3ccccc3)C2=O)ccc1O (configuration not stated) ?
Mcl1 Noxa PPI: 32; RBBP9 inhibitor: -105; EBV gp42 block: -66; MCL1 BIM primary: 0; Mcl1 Bid PPI: 6

Results for O=C(CN1C(=O)CSCC1=O)Nc1ccc2c(c1)OCO2 ?
Mcl1 Noxa PPI: 53*; RBBP9 inhibitor: -7; EBV gp42 block: 2; MCL1 BIM primary: 10; Bim-Mcl-1: -5; Mcl1 Bid PPI: -24

How did CCC(=O)N(CC)C1=C(O)c2ccccc2C(=O)C1=O do in these assays?
Mcl1 Noxa PPI: 85*; RBBP9 inhibitor: 8; EBV gp42 block: -35; MCL1 BIM primary: 9; Bim-Mcl-1: 2; Mcl1 Bid PPI: -11

How did O=C(O)CCc1cc(I)c(Oc2ccc(O)c(I)c2)c(I)c1 do in these assays?
Mcl1 Noxa PPI: 69*; EBV gp42 block: -11; Mcl1 Bid PPI: 27

How did Cc1occc1C(=O)NNC(=S)NCc1ccc(Cl)cc1 do in these assays?
Mcl1 Noxa PPI: 13; RBBP9 inhibitor: -4; EBV gp42 block: -7; MCL1 BIM primary: 10; Bim-Mcl-1: -1; Mcl1 Bid PPI: -28

Results for O=C(O)CCCN1C(=O)/C(=C\c2ccc(-c3nc4ccccc4s3)o2)SC1=S ?
Mcl1 Noxa PPI: 104*; RBBP9 inhibitor: 6; EBV gp42 block: 13; MCL1 BIM primary: 23; Mcl1 Bid PPI: 87*

Results for CC1CCc2sc(C(=O)Nc3ccc(N4CCOCC4)cc3)cc2C1 (configuration not stated) ?
Mcl1 Noxa PPI: 52*; RBBP9 inhibitor: -7; EBV gp42 block: 1; MCL1 BIM primary: 0; Bim-Mcl-1: 0; Mcl1 Bid PPI: -28

Results for Cn1c(=Nc2ccccc2)sc2ccccc21 ?
Mcl1 Noxa PPI: -4; RBBP9 inhibitor: 4; EBV gp42 block: 5; MCL1 BIM primary: -7; Bim-Mcl-1: -5; Mcl1 Bid PPI: -1

What do the screens show for `Cc1ccc(-c2cc(C(=O)NCCCn3ccnc3)c3cc(Br)ccc3n2)o1`?
Mcl1 Noxa PPI: 76*; RBBP9 inhibitor: -5; EBV gp42 block: -11; MCL1 BIM primary: 34; Bim-Mcl-1: 0; Mcl1 Bid PPI: 34

How did CCC(C)Sc1ccc([C@H]2N[C@@](Cc3ccccc3)(C(=O)OC)[C@H]3C(=O)N(C)C(=O)[C@@H]23)cc1 (some centres not stated) do in these assays?
MCL1 BIM primary: 5

How did CNS(=O)(=O)c1ccc2nc(NC(=O)c3ccc(N4C(=O)CCC4=O)cc3)sc2c1 do in these assays?
Mcl1 Noxa PPI: 60*; RBBP9 inhibitor: -2; EBV gp42 block: -22; MCL1 BIM primary: 4; Bim-Mcl-1: -3; Mcl1 Bid PPI: -15

Results for O=C(/C=C/c1ccc(N2CCC(c3ccccc3)=N2)cc1)c1ccccc1 ?
Mcl1 Noxa PPI: 13; RBBP9 inhibitor: -14; EBV gp42 block: 53*; MCL1 BIM primary: -50; Mcl1 Bid PPI: -14

Results for C=CCN1C(=O)CSC1=Nc1ccc(NC(C)=O)cc1 ?
MCL1 BIM primary: -1

Results for CN1C(=O)/C(=C/c2ccccc2OCc2cccc(F)c2)NC1=S ?
Mcl1 Noxa PPI: 5; RBBP9 inhibitor: 0; EBV gp42 block: -10; MCL1 BIM primary: 9; Bim-Mcl-1: -3; Mcl1 Bid PPI: 78*

Results for Cc1ccc(CC(=O)NCCCc2ccccc2)cc1 ?
Mcl1 Noxa PPI: -1; RBBP9 inhibitor: -12; EBV gp42 block: -18; MCL1 BIM primary: -4; Bim-Mcl-1: 0; Mcl1 Bid PPI: -26

Results for CCn1cc(C(=O)Nc2ccc(-n3cnnn3)c(OC)c2)c(=O)c2ccc(C)nc21 ?
Mcl1 Noxa PPI: 58*; RBBP9 inhibitor: -15; EBV gp42 block: -24; Bim-Mcl-1: 2; Mcl1 Bid PPI: 48

Results for O=C(Nc1cccnc1Cl)C1=NN(c2ccccc2)C(=O)CC1 ?
MCL1 BIM primary: 2

How did COc1cc(O)sc1C=Nc1ccc(Cl)cc1 do in these assays?
Mcl1 Noxa PPI: 16; RBBP9 inhibitor: -10; EBV gp42 block: 3; MCL1 BIM primary: 9; Bim-Mcl-1: 2; Mcl1 Bid PPI: -15

What do the screens show for `CCOc1ccc(NC(=O)CSc2nccn(-c3ccc4c(c3)OCCO4)c2=O)cc1`?
MCL1 BIM primary: 4

Results for O=C(Nc1cccc(N2CCCC2)c1)c1cccs1 ?
Mcl1 Noxa PPI: 51*; RBBP9 inhibitor: -5; EBV gp42 block: -16; MCL1 BIM primary: 1; Bim-Mcl-1: 0; Mcl1 Bid PPI: -67

How did COC(=O)CNC(=O)c1c(-c2ccccc2Cl)noc1C do in these assays?
Mcl1 Noxa PPI: 40; RBBP9 inhibitor: -8; EBV gp42 block: -8; MCL1 BIM primary: 2; Bim-Mcl-1: 0; Mcl1 Bid PPI: -1

How did Cc1c(C(=O)N(C)C2CC(C)(C)NC(C)(C)C2)oc2c(F)cccc12 do in these assays?
MCL1 BIM primary: 7

What do the screens show for `COC(=O)C1=Cc2cc(OC)cc([N+](=O)[O-])c2OC1N1CCOCC1` (configuration not stated)?
MCL1 BIM primary: 17

What do the screens show for `Cn1nnnc1SCC(=O)Nc1ccc(C(=O)N2CCN(Cc3ccccc3F)CC2)cc1`?
MCL1 BIM primary: 2

What do the screens show for `O=C1NC(=Nc2ccccc2)S/C1=C\C=C\c1ccco1`?
Mcl1 Noxa PPI: 112*; RBBP9 inhibitor: 9; EBV gp42 block: -17; MCL1 BIM primary: -16; Bim-Mcl-1: -6; Mcl1 Bid PPI: 42

Results for CN1C(=O)c2cccc3c(Cl)ccc(c23)C1=O ?
Mcl1 Noxa PPI: 18; RBBP9 inhibitor: 6; EBV gp42 block: 2; MCL1 BIM primary: 10; Bim-Mcl-1: -2; Mcl1 Bid PPI: 30

How did CC(=O)COC(=O)C1CCN(S(=O)(=O)c2cc([N+](=O)[O-])ccc2Cl)CC1 do in these assays?
Mcl1 Noxa PPI: 8; RBBP9 inhibitor: -7; EBV gp42 block: -8; MCL1 BIM primary: 18; Mcl1 Bid PPI: 11

How did CC(=O)c1ccc2c(c1)C1C=CCC1C(c1ccncc1)N2 (configuration not stated) do in these assays?
Mcl1 Noxa PPI: 51*; RBBP9 inhibitor: 0; EBV gp42 block: 15; MCL1 BIM primary: 17; Bim-Mcl-1: 6; Mcl1 Bid PPI: -37

Screens (PubChem BioAssay)
